Test results from paper PMC11219355 (Heliyon, 2024).

What was measured:
[1] = system: methicillin-resistant Staphylococcus aureus (MRSA) (DMST 20646); test: Antibacterial growth inhibition; format: cell-based; details: antibiotic 500 μg/mL, 37 °C, 18–22 h, OD600
Procedure, shortened: (§1)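 Inocula: C. acnes grown anaerobically in Schaedler broth at 37 °C for 72 h and adjusted to OD600 0.1. S. aureus and MRSA single colonies grown in nutrient broth at 37 °C for 18 h and adjusted to OD600 0.001. Suspensions were mixed 1:1 with peptide (1000 μg/mL) or ampicillin/clindamycin (500 μg/mL) solutions. Untreated culture served as 0 % inhibition. Three repeats, mean ± SD.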

[2] = system: Cutibacterium acnes (DMST 14916); test: Antibacterial growth inhibition; format: cell-based; details: C. acnes; antibiotic 500 μg/mL; 37 °C, 18–22 h, OD600
Procedure, shortened: as §1

[3] = system: Staphylococcus aureus (ATCC 25923); test: Antibacterial growth inhibition; format: cell-based; details: S. aureus; antibiotic 500 μg/mL; 37 °C, 18–22 h, OD600
Procedure, shortened: as §1

[4] = system: C. acnes, S. aureus and MRSA; test: Antibacterial growth inhibition, stated as one range over the three strains; format: cell-based, Cutibacterium acnes; Staphylococcus aureus; details: peptide 1000 μg/mL
Procedure, shortened: as §1

[5] = system: RAW 264.7 cells; test: RAW 264.7 cytotoxicity assay; format: cell-based, Murine; details: RAW 264.7, MTT, peptide 1000 μg/mL, 24 h
Procedure, shortened: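 Murine macrophages were grown in DMEM plus 10 % heat-inactivated FBS and 1 % antibiotic-antimycotic (37 °C, 5 % CO2) and seeded overnight at 2 × 10⁴ cells/well. Peptide was added at 1000 μg/mL final for 24 h. MTT was added at 0.5 mg/mL final in fresh medium for 30 min. Formazan was dissolved in DMSO and read at OD570. Viability was expressed versus untreated cells. Three repeats, mean ± SD.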

With CC1(C)S[C@@H]2[C@H](NC(=O)[C@H](N)c3ccccc3)C(=O)N2[C@H]1C(=O)O [ampicillin] as the compound, how does the growth inhibition [1] read?
Its growth inhibition is 100.00%.

What about the growth inhibition [2] of the same compound?
The growth inhibition was 92.92%.

And the growth inhibition [3]?
Its growth inhibition is 97.85%.

How did the growth inhibition [1] turn out when CCC[C@@H]1C[C@@H](C(=O)N[C@@H]([C@H]2O[C@H](SC)[C@H](O)[C@@H](O)[C@H]2O)[C@H](C)Cl)N(C)C1 [clindamycin] was run?
The growth inhibition was 51.86%.

And the growth inhibition [2]?
The growth inhibition was 100.00%.

And the growth inhibition [3]?
Its growth inhibition is 96.35%.

With IIDVKMLS [IS8] as the compound, how does the “relative antibacterial potency among the 8 peptides, in words” value [4] read?
The value was “least potent peptide”.

For RKLLEGEE [RE8], which “reduction in cell viability” value [5] is on record?
Its value is ~15%.
